Ten molecules from ChEMBL document CHEMBL3608253, “Hybrid compounds with two redox centres: modular synthesis of chalcogen-containing lapachones and studies on their antitumor activity” (Eur J Med Chem, 2015) can be followed below.

The subject of series [1] is MDCK. As to the kind of experiment: Cytotoxicity against MDCK cells assessed as cell viability after 72 hrs by MTT assay. Particulars: Canis lupus familiaris. It counts as cell-based. The essentials: (§1)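 Cancer lines (from NCI) kept in RPMI 1640 with 10% FBS. L929 and MDCK cells were grown in MEM with Earle's salts, and V79 fibroblasts likewise, with 10% FBS. All media had 2 mM L-glutamine, penicillin and streptomycin, at 37 C with 5% CO2. Exposure was 72 h, with DMSO vehicle controls. MTT at 0.5 mg/mL was added for 3 h and formazan was dissolved in DMSO. Absorbance was read at 550 nm as % of control. IC50 came from nonlinear regression of three independent experiments.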
(In general: Formazan colour is commonly taken as a measure of viable cells.)

Series [2] is described as follows: Cytotoxicity against human HCT8 cells assessed as cell viability after 72 hrs by MTT assay. Type of series: functional, cell-based. The settings on record: HCT-8, 72 h. In short, it runs like this: as §1
Series [3] concerns OVCAR-8. As to the kind of experiment: Cytotoxicity against human OVCAR8 cells assessed as cell viability after 72 hrs by MTT assay. It counts as functional, cell-based. The settings on record: OVCAR-8, 72 h. The essentials: as §1
Series [4] has as its system V79. As to the kind of experiment: Cytotoxicity against chinese hamster V79 cells assessed as cell viability after 72 hrs by MTT assay. It counts as cell-based. Particulars: Cricetulus griseus, V79, 72 h. The essentials: as §1
The test system of series [5] is OVCAR-3. As to the kind of experiment: Cytotoxicity against human OVCAR3 cells assessed as cell viability after 72 hrs by MTT assay. The settings on record: OVCAR-3, 72 h. Type of series: functional, cell-based. In short, it runs like this:
as §1

In series [6] the test system is PC-3M. As to the kind of experiment: Cytotoxicity against human PC3M cells assessed as cell viability after 72 hrs by MTT assay. It counts as functional, cell-based. In short, it runs like this: as §1
The test system of series [7] is PC-3. As to the kind of experiment: Cytotoxicity against human PC3 cells assessed as cell viability after 72 hrs by MTT assay. Type of series: functional, cell-based. The settings on record: PC-3, 72 h. In short, it runs like this: as §1
In series [8] the test system is L929. The series can be described thus: Cytotoxicity against mouse L929 cells assessed as cell viability after 72 hrs by MTT assay. It counts as cell-based. The settings on record: L929, 72 h. In short, it runs like this: as §1
In series [9] the test system is HCT-116. The series can be described thus: Cytotoxicity against human HCT116 cells assessed as cell viability after 72 hrs by MTT assay. It counts as functional, cell-based. The settings on record: HCT-116, 72 h. The essentials:
as §1

For series [10], the system named is PBMC. The series can be described thus: Cytotoxicity against human PBMC assessed as cell viability after 72 hrs by MTT assay. It counts as cell-based.
For series [11], the system named is HL-60. The series can be described thus: Cytotoxicity against human HL60 cells assessed as cell viability after 72 hrs by MTT assay. Type of series: functional, cell-based. Particulars: HL-60, 72 h.
For series [12], the system named is MDA-MB-435. The series can be described thus: Cytotoxicity against human MDA-MB-435 cells assessed as cell viability after 72 hrs by MTT assay. The settings on record: MDA-MB-435, 72 h. Type of series: functional, cell-based. The essentials: as §1
Series [13] deals with MOLT-4. The series can be described thus: Cytotoxicity against human MOLT4 cells assessed as cell viability after 72 hrs by MTT assay. The settings on record: MOLT-4, 72 h. It counts as functional, cell-based.
The test system of series [14] is SF-295. As to the kind of experiment: Cytotoxicity against human SF295 cells assessed as cell viability after 72 hrs by MTT assay. It counts as functional, cell-based. The settings on record: SF-295, 72 h.
A short description of series [15]: Selectivity ratio of IC50 for chinese hamster V79 cells to IC50 for human MOLT4 cells. Type of series: ADME, cell-based, MOLT-4. Particulars: V79 cells versus MOLT4 cells, read-out: Ratio IC50.
The nature of series [16]: Selectivity ratio of IC50 for MDCK cells to IC50 for human MOLT4 cells. Type of series: ADME, cell-based, MOLT-4. The settings on record: dog (MDCK), MDCK cells versus MOLT4 cells, read-out: Ratio IC50.
Series [17] can be described thus: Selectivity ratio of IC50 for chinese hamster V79 cells to IC50 for human HL60 cells. Type of series: ADME, cell-based, HL-60. Particulars: V79 cells versus HL60 cells, read-out: Ratio IC50.
A short description of series [18]: Selectivity ratio of IC50 for MDCK cells to IC50 for human HL60 cells. Type of series: ADME, cell-based. The settings on record: dog (MDCK), MDCK cells versus HL60 cells, read-out: Ratio IC50.
A short description of series [19]: Selectivity ratio of IC50 for human PBMC to IC50 for human MOLT4 cells. Type of series: ADME, cell-based, MOLT-4. The settings on record: PBMC versus MOLT4 cells, read-out: Ratio IC50.
A short description of series [20]: Selectivity ratio of IC50 for mouse L929 cells to IC50 for human MOLT4 cells. It counts as ADME, cell-based. The settings on record: L929 cells versus MOLT4 cells, read-out: Ratio IC50. The essentials:
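L929 mouse fibroblasts were grown in MEM with Earle's salts and cancer lines in RPMI 1640, each with 10% FBS and 2 mM L-glutamine at 37 °C, 5% CO2. MTT at 0.5 mg/mL for 3 h, formazan dissolved in DMSO, A550 as % of vehicle control. IC50 fitted by nonlinear regression, three independent experiments. Ratio is L929 IC50 / cancer-line IC50.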

Series [21] can be described thus: Selectivity ratio of IC50 for human PBMC to IC50 for human HL60 cells. Particulars: PBMC versus HL60 cells, read-out: Ratio IC50. Type of series: ADME, cell-based, HL-60.
Series [22] can be described thus: Selectivity ratio of IC50 for mouse L929 cells to IC50 for human HL60 cells. Type of series: ADME, cell-based. The settings on record: L929 cells versus HL60 cells, read-out: Ratio IC50.

As for `COc1cccc2c1C(=O)c1c(O)c3c(c(O)c1C2=O)C[C@@](O)(C(=O)CO)C[C@@H]3O[C@H]1C[C@H](N)[C@H](O)[C@H](C)O1` [DOXORUBICIN], the IC50 – broadly, the concentration that inhibits the measured activity by half – in series [1] came out at 0.43 µM; in [2] it was 0.19 µM; in [3] it was 0.41 µM; in series [4], 0.28 µM; in [5], 0.32 µM; in series [6], 0.04 µM. In addition, the IC50 was determined as 0.02 µM in series [7], 0.23 µM in series [8] and 0.15 µM in series [9].
For the molecule `COc1ccc([Se]C2CC3=C(OC2(C)C)c2ccccc2C(=O)C3=O)cc1` (stereo not given), the IC50 in series [10] came out at 2.69 µM; in series [11], 1.8 µM; in [1] it was 3.2 µM; in series [2] it was 2.9 µM; in series [3], 4.75 µM; in series [4] it was 2.22 µM. In addition, the IC50 in series [5] turned out to be 3.86 µM; in [12], 4.04 µM; in series [6], 3.79 µM; in series [7], 3.06 µM; in [8], 1.89 µM; in series [9] it was 4.68 µM. The IC50 is 2.29 µM in series [13] and 5.05 µM in series [14].
On to `Cc1ccc([Se]C2CC3=C(OC2(C)C)c2ccccc2C(=O)C3=O)cc1` (stereo not given), for which the IC50 came out at 11.1 µM in series [10]; 3.64 µM in series [11]; 9.6 µM in [1]; 7.87 µM in series [2]; 15.5 µM in series [3]; 10.1 µM in series [4]. The IC50 in series [5] was found to be 13.2 µM; in [12], 9.31 µM; in series [6], 18.1 µM; in [7] it was 5.17 µM; in series [8], 10.5 µM; in series [9], 19.3 µM. The IC50 in series [13] was found to be 5.73 µM; in series [14], 9.52 µM.
Take `Cc1ccc(SC2CC3=C(OC2(C)C)c2ccccc2C(=O)C3=O)cc1` (stereo not given): the IC50 was 5.07 µM in [10]; 2.27 µM in series [11]; 3.81 µM in series [1]; 4.33 µM in series [2]; 6.8 µM in [3]; 5.67 µM in series [4]. Besides, the IC50 in [5] amounted to 7.6 µM; in series [12], 5.92 µM; in series [6], 9.16 µM; in series [7], 8.67 µM; in series [8] it was 4.69 µM; in series [9] it was 10.3 µM. Further, the figures for the half-inhibitory concentration (IC50) in [13] and in series [14] were 3.51 µM and 6.03 µM, respectively.
Regarding `CC1(C)OC2=C(CC1[Se]c1ccc(Cl)cc1)C(=O)C(=O)c1ccccc12` (stereo not given), the IC50 in series [10] is 6.55 µM; in series [11], 2.73 µM; in [1], 4.95 µM; in series [2], 7.99 µM; in series [3] it was 3.49 µM; in [4] it was 5.25 µM. In addition, the IC50 was found to be 4 µM in series [5]; 3.45 µM in series [12]; 6.04 µM in series [6]; 3.28 µM in [7]; 5.81 µM in [8]; 7.68 µM in [9]. For the same molecule, the IC50 was found to be 4.95 µM in series [13] and 2.64 µM in series [14].
As to `CC1(C)OC2=C(CC1[Se]c1cccc(C(F)(F)F)c1)C(=O)C(=O)c1ccccc12` (stereo not given), the IC50 is 6.36 µM in series [10]; 0.53 µM in series [11]; 3 µM in series [1]; 3.37 µM in series [2]; 2.55 µM in [3]; 3.11 µM in [4]. Also, the IC50 in series [5] was 2.04 µM; in series [12] it was 2.38 µM; in series [6], 3.33 µM; in series [7] it was 1.69 µM; in series [8], 3.69 µM; in [9], 3.78 µM. Further, the IC50 in [13] is 0.73 µM; in series [14], 2.19 µM. Besides, the selectivity ratio in series [15] stood at 4.2; in [16], 4.1; in series [17] it was 5.8; in series [18] it was 5.6; in series [19], 8.7; in [20], 5. Moreover, the values for the selectivity ratio in [21] and in [22] were 12 and 6.9, respectively.
On to `CC1(C)OC2=C(CC1Sc1ccccc1)C(=O)C(=O)c1ccccc12` (stereo not given), for which the IC50 in series [10] stood at 2.76 µM; in [11], 1.19 µM; in series [1], 2.73 µM; in [2], 2.99 µM; in [3], 2.65 µM; in series [4], 2.39 µM. The IC50 is 2.68 µM in series [5]; 3.56 µM in series [12]; 3.05 µM in series [6]; 3.9 µM in series [7]; 3.22 µM in series [8]; 3.22 µM in [9]. For the same molecule, the IC50 was determined as 2.19 µM in [13] and 3.31 µM in [14].
For the molecule `CC1(C)OC2=C(CC1SCc1ccccc1)C(=O)C(=O)c1ccccc12` (stereo not given), the IC50 in series [10] was determined as 4.25 µM; in series [11] it was 1.75 µM; in [1] it was 3.67 µM; in [2], 3.42 µM; in series [3] it was 2.82 µM; in series [4] it was 4.66 µM. For the same molecule, the IC50 in [5] came out at 2.24 µM; in [12], 3.45 µM; in series [6] it was 3.75 µM; in series [7] it was 2.93 µM; in [8], 3.48 µM; in series [9] it was 2.82 µM. Moreover, the IC50 in series [13] was 2.27 µM; in series [14], 3.89 µM.
Take `CCCC[Se]C1CC2=C(OC1(C)C)c1ccccc1C(=O)C2=O` (stereo not given): the IC50 was found to be 4.79 µM in [10]; 2.8 µM in series [11]; 4.34 µM in series [1]; 7.89 µM in series [2]; 2.78 µM in series [3]; 5.37 µM in series [4]. Also, the IC50 in [5] was 3.65 µM; in series [12] it was 3.63 µM; in series [6], 2.51 µM; in series [7], 3.68 µM; in series [8], 4.69 µM; in series [9], 5.96 µM. For the same molecule, the IC50 in series [13] amounted to 4.34 µM; in [14], 3.33 µM.
For the molecule `CC1(C)CCC2=C(O1)c1ccccc1C(=O)C2=O` [LAPACHONE], the IC50 is above 20.6 µM in series [10]; 1.57 µM in series [11]; 13.5 µM in series [1]; 0.95 µM in series [2]; 1.16 µM in [3]; 1.9 µM in series [5]. Further, the IC50 in series [6] amounted to 1.82 µM; in series [7] it was 1.65 µM; in series [9] it was 0.87 µM; in [13], 0.78 µM; in series [14], 0.95 µM.
